From ChEMBL document CHEMBL1121649, “Benz-fused mesoionic xanthine analogues as inhibitors of cyclic-AMP phosphodiesterase” (J Med Chem, 1981)

Assays:
Type in all cases: protein assay
Heart phosphodiesterase [1] = target: T1, Heart phosphodiesterase (Bos taurus, UniProt Q01061+P14100+E1BN64); assay: Inhibition of cAMP phosphodiesterase in bovine heart; details: for IC50: read-out: I50
Outline: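 I50 taken from a plot of uninhibited over inhibited velocity (V0/V) against inhibitor concentration, read where V0/V = 2. At least five inhibitor concentrations giving 25–75% inhibition were tested per inhibitor.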

Heart phosphodiesterase [2] = target: T1, Heart phosphodiesterase; assay: Inhibition of bovine heart cAMP-phosphodiesterase (Insoluble)
[3] = target: Heart phosphodiesterase (Bos taurus) (UniProt Q01061+P14100+E1BN64); assay: Percent inhibition of bovine heart cAMP-phosphodiesterase at 10-20 uM

Compound | I50 (Heart phosphodiesterase [1]) | I50 (Heart phosphodiesterase [2]) | other results
CCOc1ccc2c(c1)sc1[n+]2C(=O)C(CC)C(=O)N1CC1CC1 (stereo not given) | 69 µM |  | 
CCC1C(=O)N(CC2CC2)c2sc3cc(C)c(C)cc3[n+]2C1=O (stereo not given) |  | Insoluble | 
CCC1C(=O)N(CC2CCCC2)c2sc3ccccc3[n+]2C1=O (stereo not given) | 102 µM |  | 
COC(=O)c1cc(=O)n2c(sc3ccccc32)c1C(=O)OC |  | Insoluble | 
CCC1C(=O)N(CC)c2sc3ccccc3[n+]2C1=O (stereo not given) |  |  | IC50 (Heart phosphodiesterase [1]): 153 µM
CC(C)C1C(=O)N(CC2CC2)c2sc3ccccc3[n+]2C1=O (stereo not given) |  | Insoluble | 
CCC1C(=O)N=C2Sc3ccccc3N2C1=O (stereo not given) | 467 µM |  | 
Cn1c(=O)c2nc[nH]c2n(C)c1=O [THEOPHYLLINE] |  |  | IC50 (Heart phosphodiesterase [1]): 412 µM
CCOc1ccc2c(c1)sc1[n+]2C(=O)C(CC)C(=O)N1CC1CCCCC1 (stereo not given) | 8 µM |  | inhibition [3]: 40%
